≈ marks a conversion by molar mass, not a printed value. Calls of active or inactive are those of the source. The rule behind the calls is not given here. Bounds are passed on as bounds.

Results on 24 compounds are retold here after ChEMBL document CHEMBL1165910, “Synthesis and biological evaluation of new [1,2,4]triazino[5,6-b]indol-3-ylthio-1,3,5-triazines and [1,2,4]triazino[5,6-b]indol-3-ylthio-pyrimidines against Leishmania donovani” (Eur J Med Chem, 2010).

Data set [1] can be described thus: (§1) Selectivity index, ratio of CC50 for mouse J774A1 cells to IC50 for IC50 Leishmania donovani MHOM/IN/Dd8. It counts as functional, J774.A1.
The nature of data set [2]: Cytotoxicity against mouse J774A1 cells after 72 hrs by MTT assay. In kind it is cell-based, J774.A1. The essentials:
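J774A.1 cells were grown in RPMI with 10% foetal calf serum and 40 µg/mL gentamycin. Exponentially growing cells (1 × 10^4/well) received compound dilutions, made from DMSO stock in complete medium, for 72 h at 37 °C in humidified CO2/air. MTT (5 mg/mL in PBS) was added for 2 h, supernatant removed and formazan dissolved in DMSO. A544 was read, and CC50 (50% viability reduction versus medium-only cells) was estimated by template.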

In data set [3] the test system is Leishmania donovani. Kind of data set: Antileishmanial activity against Leishmania donovani MHOM/IN/Dd8 promastigote carrying firefly luciferase gene infected in mouse J774A1 cells assessed as relative luminescence unit at 40 ug/mL after 72 hrs. The settings on record: for inhibition at 40 µg/mL: MHOM/IN/Dd8, J774.A1, 72 h; for inhibition: J774.A1. It counts as functional.

Data set [4] relates to Leishmania donovani. Description: Antileishmanial activity against Leishmania donovani (MHOM/IN/Dd8) amastigote infected in mouse J774 cells assessed as after 72 hrs by luminometry. In kind it is functional, organism-based. The settings on record: for IC50: MHOM/IN/Dd8, J774, 72 h. The essentials:
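J774 macrophages were seeded at 1.5 × 10^4 cells/well in RPMI-1640 with 10% foetal calf serum at 37 °C under CO2. After 24 h, medium was replaced with medium containing luciferase-transfected stationary-phase promastigotes (2.25 × 10^5/well). Test material at 0.25–10 in complete medium was then added for 72 h at 37 °C. Wells were given PBS plus Steady-Glo and read by luminometer; inhibition was calculated against untreated infected controls.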

Data set [5] deals with Leishmania donovani. Description: Antileishmanial activity against Leishmania donovani (MHOM/IN/Dd8) amastigote infected in mouse J774 cells assessed as after 72 hrs by luminometry at 40 ug/ml. It counts as functional, organism-based.
A further data set concerns J774.A1. The description is as §1. In kind it is functional.
In data set [6] the test system is Leishmania donovani. Description: Antileishmanial activity against Leishmania donovani MHOM/IN/Dd8 promastigote carrying firefly luciferase gene infected in mouse J774A1 cells assessed as relative luminescence unit at 940 ug/mL after 72 hrs. It counts as functional, organism-based. Particulars: J774.A1.
The subject of data set [7] is Leishmania donovani. Description: Antileishmanial activity against Leishmania donovani MHOM/IN/Dd8 promastigote carrying firefly luciferase gene infected in mouse J774A1 cells assessed as relative luminescence unit at 0.5 ug/mL after 72 hrs. The settings on record: MHOM/IN/Dd8, J774.A1, 72 h. It counts as functional.

On to `CC(C)Nc1nc(NC(C)C)nc(Sc2nnc3c4ccccc4n(C)c3n2)n1`, for which, in data set [1], the “Ratio CC50/IC50” value amounted to 3.71. The CC50 – broadly, the concentration that lowers cell viability or growth by half – at 72 h in data set [2] came out at 64.5 µM. Also, in the data set on Leishmania donovani [3], the inhibition (as a rule, the drop in the measured response relative to a control, in per cent) at 40 µg/mL was 99.3%. Besides, the MIC (usually the lowest concentration that inhibits growth of the organism) with Leishmania donovani [4] (MHOM/IN/Dd8, 72 h) is 90.5 µM (≈ 37.1 µg/mL). In addition, in the data set with Leishmania donovani [4], the half-maximal inhibitory concentration (IC50) (as a rule, the concentration needed to halve the response being measured) stood at 17.4 µM.

Consider `Cn1c2ccccc2c2nnc(Sc3nc(NCCN4CCOCC4)nc(NCCN4CCOCC4)n3)nc21`, for which the outcome in the data set on Leishmania donovani [5] was inactive. In addition, in the data set on J774.A1, the “Ratio CC50/IC50” value was “inactive”. The inhibition at 40 µg/mL in the data set on Leishmania donovani [3] was 77.1%.

Take `Cn1c2ccccc2c2nnc(Sc3nc(NCCCN4CCOCC4)nc(NCCCN4CCOCC4)n3)nc21`: the inhibition entry with Leishmania donovani [3] is “inactive”.

For the compound `Cc1cc(Sc2nnc3c4ccccc4n(C)c3n2)nc(NC(C)C)n1`, in data set [1], the “Ratio CC50/IC50” value came out at 3.66. In data set [2], half-maximal cytotoxicity (CC50 at 72 h) was put at 109 µM. The inhibition at 40 µg/mL in the data set with Leishmania donovani [3] amounted to 99.2%. For the same compound, the minimal inhibitory concentration (MIC) with Leishmania donovani [4] (MHOM/IN/Dd8, 72 h) was found to be 93.8 µM (≈ 34.3 µg/mL). Further, in the data set with Leishmania donovani [4], the IC50 turned out to be 29.6 µM.

With `Cn1c2ccccc2c2nnc(Sc3nc(NC(C)(C)C)nc(NC(C)(C)C)n3)nc21`, the result with Leishmania donovani [5] was inactive. Further, in the data set with J774.A1, the “Ratio CC50/IC50” value is “inactive”. For the same compound, the inhibition at 40 µg/mL with Leishmania donovani [3] came to 97.4%.

In the case of `Cc1cc(Sc2nnc3c4ccccc4n(C)c3n2)nc(N2CCN(C)CC2)n1`, the “Ratio CC50/IC50” value in data set [1] turned out to be 0.5. The compound further had a CC50 at 72 h in data set [2] of 29.2 µM. Besides, the inhibition at 40 µg/mL in the data set with Leishmania donovani [3] is 99.9%. Besides, the MIC with Leishmania donovani [4] (MHOM/IN/Dd8, 72 h) worked out at 68.7 µM (≈ 27.9 µg/mL). Further, in the data set with Leishmania donovani [4], the IC50 amounted to 57.8 µM.

For `CCN(CC)CCNc1nc(C)cc(Sc2nnc3c4ccccc4n(C)c3n2)n1`, the outcome with Leishmania donovani [5] was inactive. The “Ratio CC50/IC50” value in the data set with J774.A1 is “inactive”. Besides, in the data set on Leishmania donovani [3], the inhibition at 40 µg/mL stood at 99.9%.

In the case of `CCCCNc1nc(C)cc(Sc2nnc3c4ccccc4n(C)c3n2)n1`, the “Ratio CC50/IC50” value in data set [1] amounted to 4.82. In data set [2], this compound showed a half-maximal cytotoxic concentration (CC50) at 72 h of 88.4 µM. Also, the inhibition at 40 µg/mL in the data set with Leishmania donovani [3] is 99.7%. Moreover, in the data set on Leishmania donovani [4] (MHOM/IN/Dd8, 72 h), the MIC was 110 µM (≈ 41.8 µg/mL). Besides, the half-maximal inhibitory concentration (IC50) in the data set on Leishmania donovani [4] is 18.3 µM.

For `Cn1c2ccccc2c2nnc(Sc3nc(N4CCOCC4)nc(N4CCOCC4)n3)nc21`, the inhibition at 40 µg/mL in the data set on Leishmania donovani [3] was 43.1%.

For the compound `Cc1cc(Sc2nnc3c4ccccc4n(C)c3n2)nc(NCCN(C)C)n1`, the result with Leishmania donovani [5] was inactive. Besides, the “Ratio CC50/IC50” value in the data set with J774.A1 is “inactive”. In the data set with Leishmania donovani [3], the inhibition at 40 µg/mL is 100%.

In the case of “D-Gluconic acid,2,4:2',4'-O-[oxybis-(oxidostibylidyne)]bis-,trisodium salt, nonahydrate”, the inhibition in the data set with Leishmania donovani [6] came to 40%. The Ratio CC50/IC50 in the data set on J774.A1 was found to be 5.53. For the same compound, the minimum inhibitory concentration (MIC) in the data set on Leishmania donovani [4] worked out at 164 µM.

On to `Cc1cc(Sc2nnc3c4ccccc4n(C)c3n2)nc(N2CCOCC2)n1`, for which the inhibition entry in the data set on Leishmania donovani [3] is “inactive”.

`N=C(N)c1ccc(OCCCCCOc2ccc(C(=N)N)cc2)cc1` [PENTAMIDINE] registered a half-maximal cytotoxic concentration (CC50) at 72 h in data set [2] of 52.8 µM. The MIC in the data set with Leishmania donovani [4] (MHOM/IN/Dd8, 72 h) is more than 169 µM. In the data set with Leishmania donovani [4], the IC50 was 20.4 µM. Also, the inhibition at 0.5 µg/mL in the data set on Leishmania donovani [7] was 85%.

With `CCN1CCN(c2nc(C)cc(Sc3nnc4c5ccccc5n(C)c4n3)n2)CC1`, in data set [1], the “Ratio CC50/IC50” value came out at 1.06. This compound also had a 50% cytotoxic concentration (CC50) at 72 h in data set [2] of 28.1 µM. For the same compound, the inhibition at 40 µg/mL in the data set with Leishmania donovani [3] came out at 100%. For the same compound, in the data set on Leishmania donovani [4] (MHOM/IN/Dd8, 72 h), the minimal inhibitory concentration (MIC) was 90.8 µM (≈ 38.2 µg/mL). In addition, in the data set with Leishmania donovani [4], the IC50 stood at 26.3 µM.

Regarding `CCN1CCN(c2nc(Sc3nnc4c5ccccc5n(C)c4n3)nc(N3CCN(CC)CC3)n2)CC1`, the “Ratio CC50/IC50” value in data set [1] came out at 6. In addition, the midpoint of cytotoxicity in data set [2], the CC50 at 72 h, lay at 93.2 µM. In addition, the inhibition at 40 µg/mL in the data set with Leishmania donovani [3] came to 100%. In addition, the MIC in the data set on Leishmania donovani [4] (MHOM/IN/Dd8, 72 h) came out at 26.6 µM (≈ 13.8 µg/mL). In the data set with Leishmania donovani [4], the half-inhibitory concentration (IC50) amounted to 15.5 µM.

Regarding `Cc1cc(Sc2nnc3c4ccccc4n(C)c3n2)nc(NCCN2CCOCC2)n1`, the inhibition at 40 µg/mL in the data set on Leishmania donovani [3] is 51.1%.

For the compound `CN1CCN(c2nc(Sc3nnc4c5ccccc5n(C)c4n3)nc(N3CCN(C)CC3)n2)CC1`, the inhibition result in the data set with Leishmania donovani [3] was “inactive”.

With `Cc1cc(Sc2nnc3c4ccccc4n(C)c3n2)nc(NCCCN2CCOCC2)n1`, the outcome in the data set on Leishmania donovani [5] was inactive. The “Ratio CC50/IC50” value in the data set with J774.A1 was “inactive”. Moreover, the inhibition at 40 µg/mL with Leishmania donovani [3] amounted to 95.1%.

Turning to `CN(C)CCNc1nc(NCCN(C)C)nc(Sc2nnc3c4ccccc4n(C)c3n2)n1`, in the data set with Leishmania donovani [3], the inhibition at 40 µg/mL came to 68.5%.

In the case of `CCCCNc1nc(NCCCC)nc(Sc2nnc3c4ccccc4n(C)c3n2)n1`, in the data set with Leishmania donovani [5], the outcome was inactive. Besides, in the data set on J774.A1, the “Ratio CC50/IC50” value was “inactive”. In data set [2], this compound yielded a half-maximal cytotoxic concentration (CC50) at 72 h of 17.1 µM. Besides, the inhibition at 40 µg/mL in the data set on Leishmania donovani [3] came to 93.2%.

Consider `CCN(CC)CCNc1nc(NCCN(CC)CC)nc(Sc2nnc3c4ccccc4n(C)c3n2)n1`, for which the inhibition at 40 µg/mL with Leishmania donovani [3] worked out at 49.3%.

`Cc1cc(Sc2nnc3c4ccccc4n(C)c3n2)nc(N2CCCCC2)n1`: the “Ratio CC50/IC50” value in data set [1] stood at 6.74. Further, it took 173 µM to reach half-maximal cytotoxicity in data set [2] (CC50 at 72 h). The inhibition at 40 µg/mL in the data set with Leishmania donovani [3] amounted to 99.3%. Further, the MIC in the data set on Leishmania donovani [4] (MHOM/IN/Dd8, 72 h) is 139 µM (≈ 54.3 µg/mL). Besides, the half-inhibitory concentration (IC50) in the data set on Leishmania donovani [4] was determined as 25.7 µM.

Consider `Cn1c2ccccc2c2nnc(Sc3nc(N4CCCCC4)nc(N4CCCCC4)n3)nc21`, for which the “Ratio CC50/IC50” value in data set [1] was 56.61. Besides, in data set [2], the cytotoxic concentration (CC50) at 72 h came out at 227 µM. The inhibition at 40 µg/mL in the data set on Leishmania donovani [3] came to 75.6%. For the same compound, the MIC in the data set on Leishmania donovani [4] (MHOM/IN/Dd8, 72 h) was 20.5 µM (≈ 9.48 µg/mL). Besides, the IC50 with Leishmania donovani [4] is 4.01 µM.

Take `Cc1cc(Sc2nnc3c4ccccc4n(C)c3n2)nc(NC(C)(C)C)n1`: the inhibition at 40 µg/mL with Leishmania donovani [3] was 66.7%.
